Series [1] is described as follows: folding enthalpy; higher = less favourable; fluorescence melt of hairpins on a sequencing array, two-state fit. The settings on record: sodium 0.088 M. In a few lines: (§1)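 Folding enthalpy and melting temperature come from bootstrapped two-state fits to Cy3 fluorescence of library hairpins carrying annealed Cy3 and quencher oligos on a sequenced MiSeq flow cell. Imaging was done in 50 mM Na-HEPES pH 8.0, 25 mM NaCl, stepping by 2.5 °C up to 60 °C, and signals were normalised to pre-quench Cy3 and to control constructs. Results of four replicates were combined by inverse variance, and fitted temperatures were raised by 9.35 °C to match UV melts.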

The nature of series [2]: melting temperature; fluorescence melt of hairpins on a sequencing array, two-state fit, raised by 9.35 °C to match UV melts. As to conditions: sodium 0.088 M. In short, it runs like this: as §1

With GGACGTGCGAAAGCATCC (((..(((....)))))), in series [1], the folding enthalpy is -9.73 kcal/mol. Also, in series [2], the Tm amounted to 30.6 °C.
Take GGACGTGGAAACACGCCC ((.((((....)))).)): the folding enthalpy in series [1] is -35.7 kcal/mol. Also, the Tm in series [2] was determined as 53 °C.
The matching figures for GGACGTGGAAACGCGTTC (.(((.(....).))).): -24.2 kcal/mol and 44.3 °C.
On the same counts, the results for GGACTAGGAAACCAGTCC (((((.(....).))))) are -31 kcal/mol and 44.8 °C.
The matching figures for GGACTAGGAAACTGGTTC (.((.((....)).)).): -13.1 kcal/mol and 29.8 °C.
For GGACTCACGAAAGTGTCC (((..(((....)))))), the folding enthalpy in series [1] is -19.3 kcal/mol. For the same sequence, in series [2], the Tm came to 41.5 °C.
GGACTCCGAAAGGAATCC (((.(((....))).))): the folding enthalpy in series [1] is -30.5 kcal/mol. Moreover, in series [2], the Tm stood at 47.3 °C.
The matching figures for GGACTCCGAAAGGATCC (((.(((....)))))): -24.5 kcal/mol and 46.9 °C.
On the same counts, the results for GGACTCGAAAGAGAGTCC ((((((....)))..))) are -40.5 kcal/mol and 54.5 °C.
The matching figures for GGACTCGAAAGAGCCTCC ((((((....)))..))): -16.9 kcal/mol and 42.7 °C.
For the sequence GGACTCGAAAGAGCTTCC ((((((....)))..))), in series [1], the folding enthalpy was -18.9 kcal/mol. Moreover, the Tm in series [2] was 35.3 °C.
With GGACTCGAAAGAGTATCC ((((((....)))..))), the folding enthalpy in series [1] was -13.8 kcal/mol. Also, the Tm in series [2] is 33.3 °C.
The matching figures for GGACTCGGAAACAAGTCC (((((.(....).))))): -27.8 kcal/mol and 42.2 °C.
The matching figures for GGACTGACGAAAGTCTCC (((..(((....)))))): -9.45 kcal/mol and 28.6 °C.
On to GGACTGGGAAACCAGTTC (.(((((....))))).), for which the folding enthalpy in series [1] was -28.6 kcal/mol. Further, in series [2], the Tm was determined as 50.6 °C.
As to GGACTGGGAAACCGGTTC (.((.((....)).)).), the folding enthalpy in series [1] was -25.5 kcal/mol. In addition, the Tm in series [2] worked out at 37.5 °C.
For GGACTTCGAAAGAACTCC (((.(((....))).))), the folding enthalpy in series [1] is -13.2 kcal/mol. Also, the Tm in series [2] stood at 29.6 °C.
Consider GGACTTGAAAAAGTCC ((((((....)))))), for which, in series [1], the folding enthalpy was -41.9 kcal/mol. Moreover, the Tm in series [2] is 58.2 °C.
The matching figures for GGACTTGCGAAAGCATCC (((..(((....)))))): -9.43 kcal/mol and 26.3 °C.
The matching figures for GGACTTGGAAACAAGCCC ((.((((....)))).)): -31 kcal/mol and 46.1 °C.
On the same counts, the results for GGAGAACGAAAGTTTCC (((.(((....)))))) are -19.7 kcal/mol and 33.4 °C.
As to GGAGAAGGAAACTTTTCC (((.(((....))).))), in series [1], the folding enthalpy was -26.2 kcal/mol. Moreover, the Tm in series [2] is 31.1 °C.
The matching figures for GGAGACCGAAAGGTGTCC (((.(((....))).))): -40.8 kcal/mol and 58.9 °C.
The matching figures for GGAGACGAAAGTCCGTCC ((((((....)))..))): -12.4 kcal/mol and 32.5 °C.
The matching figures for GGAGACGAAAGTCCTTCC ((((((....)))..))): -21.1 kcal/mol and 42.6 °C.
With GGAGACGAAAGTCGTTCC ((((((....)))..))), the folding enthalpy in series [1] is -11.8 kcal/mol. Also, the Tm in series [2] was 36.7 °C.
The matching figures for GGAGACGAAAGTCTGTCC ((((((....)))..))): -11.2 kcal/mol and 34.5 °C.
The matching figures for GGAGAGACGAAAGTCTCC (((..(((....)))))): -9.49 kcal/mol and 44 °C.
As for GGAGAGCGAAAGCTATCC (((.(((....))).))), the folding enthalpy in series [1] was -42.1 kcal/mol. Moreover, the Tm in series [2] was found to be 57.6 °C.
On the same counts, the results for GGAGAGCGAAAGCTTCC (((.(((....)))))) are -18.2 kcal/mol and 44.5 °C.
On to GGAGAGGGAAACCCCTCC ((((.((....)).)))), for which, in series [1], the folding enthalpy was -28.6 kcal/mol. Also, the Tm in series [2] was 45 °C.
The matching figures for GGAGAGGGAAACTTCTCC (((((.(....).))))): -26.8 kcal/mol and 44.3 °C.
The matching figures for GGAGATCGAAAGATATCC (((.(((....))).))): -43.2 kcal/mol and 49.6 °C.
The matching figures for GGAGATCGAAAGATTCC (((.(((....)))))): -18.9 kcal/mol and 36 °C.
Regarding GGAGATGAAAATCTCC ((((((....)))))), in series [1], the folding enthalpy was -36.2 kcal/mol. Also, the Tm in series [2] turned out to be 57.6 °C.
On the same counts, the results for GGAGATGGAAACGTCTCC (((((.(....).))))) are -36.9 kcal/mol and 49.5 °C.
Consider GGAGCAGAAATGCTCC ((((((....)))))), for which, in series [1], the folding enthalpy was -36.9 kcal/mol. In addition, the Tm in series [2] worked out at 62.3 °C.
With GGAGCAGGAAACCGCTCC (((((.(....).))))), the folding enthalpy in series [1] is -34.1 kcal/mol. Also, the Tm in series [2] was 55.2 °C.
For GGAGCCACGAAAGTGTCC (((..(((....)))))), the folding enthalpy in series [1] is -8.88 kcal/mol. Moreover, in series [2], the Tm came to 28.5 °C.
On to GGAGCCGAAAGGCGCTCC ((((((....)))..))), for which, in series [1], the folding enthalpy is -9.71 kcal/mol. The Tm in series [2] was 47.9 °C.
The matching figures for GGAGCCGAAAGGCTTTCC ((((((....)))..))): -7.92 kcal/mol and 43.8 °C.
For the sequence GGAGCCGGAAACGACTCC ((((.((....)).)))), the folding enthalpy in series [1] is -55.2 kcal/mol. Besides, the Tm in series [2] came to 52 °C.
As to GGAGCGCCGAAAGGCTCC (((..(((....)))))), the folding enthalpy in series [1] was -14.7 kcal/mol. In addition, the Tm in series [2] stood at 44.2 °C.
On the same counts, the results for GGAGCGGGAAACCGCCCC ((.((((....)))).)) are -16.3 kcal/mol and 56.7 °C.
GGAGCGTCGAAAGACTCC (((..(((....)))))): the folding enthalpy in series [1] was -13.7 kcal/mol. In series [2], the Tm was 31.4 °C.
The matching figures for GGAGCTCGAAAGAGATCC (((.(((....))).))): -44 kcal/mol and 64 °C.
On the same counts, the results for GGAGCTCGAAAGAGTCC (((.(((....)))))) are -17.8 kcal/mol and 48.2 °C.
On the same counts, the results for GGAGCTGAAAAGCTCC ((((((....)))))) are -37.5 kcal/mol and 68.9 °C.
With GGAGCTGGAAACAACTCC ((((.((....)).)))), the folding enthalpy in series [1] was -31.2 kcal/mol. Further, the Tm in series [2] came to 42.6 °C.
On the same counts, the results for GGAGCTGGAAACGGCTTC (.(((.(....).))).) are -25.9 kcal/mol and 41.5 °C.
The matching figures for GGAGGACGAAAGTCTTCC (((.(((....))).))): -30.1 kcal/mol and 53.5 °C.
The matching figures for GGAGGAGGAAACTCCTTC (.(((((....))))).): -28.7 kcal/mol and 53.4 °C.
GGAGGCCCGAAAGGGTCC (((..(((....)))))): the folding enthalpy in series [1] is -12 kcal/mol. The Tm in series [2] amounted to 42.6 °C.
On the same counts, the results for GGAGGCCGAAAGGCTTCC (((.(((....))).))) are -28.9 kcal/mol and 64.2 °C.
On the same counts, the results for GGAGGCGAAAGCCTCTCC ((((((....)))..))) are -8.68 kcal/mol and 54.2 °C.

These data come from the array DNA melting data of Ke et al. (doi:10.1101/2024.01.08.574731).
